Series [1] concerns Rattus norvegicus. As to the kind of experiment: Neuroprotective activity against middle cerebral artery occlusion-induced ischemia-reperfusion injury Sprague-Dawley rat model assessed as decrease in cerebral infarct volume at 95 to 9500 microg/kg, iv pretreated for 2 hrs followed by reperfusion measured after 24 hrs. It is filed as functional, organism-based. Conditions: dose 95-9500 µg/kg. The essentials:
(§1)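 Male SD rats (N = 8/group) were dosed iv at 95, 950 or 9500 μg/kg 2 h before 2 h MCAO (nylon suture, chloral hydrate anesthesia), then reperfused. Where used, PTIO 1 mg/kg iv was given 30 min before compound. At 24 h, blinded assessment covered Longa deficit score, TTC-stained 2 mm sections (infarct area/whole area), and edema by wet/dry weight.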

For series [2], the system named is Rattus norvegicus. As to the kind of experiment: Neuroprotective activity against middle cerebral artery occlusion-induced ischemia-reperfusion injury Sprague-Dawley rat model assessed as increase in HO-1 expression in cerebral ischemic penumbra at 950 microg/kg, iv treated immediately reperfusion measured after 24 hrs. The note with it: dose 950.0 µg/kg. The format is functional, organism-based. The procedure, abridged:
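MCAO rat brain paraffin sections (3 μm) were blocked with 10% goat serum and stained by IHC for NQO-1 and HO-1 (1:200) and phospho-Nrf2 (1:100), with DAB detection and rabbit IgG as negative control. Average optical density of positive cells was scored blinded over five fields per sample.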

The test system of series [3] is Cortical neurone. As to the kind of experiment: Induction of Nrf2 protein level in OGD/R-induced rat primary cortical neuron pretreated at 1.8 uM for 24 hrs followed by subjected to OGD for 2 hrs measured after 24 hrs under normoxic condition by Western blot analysis. The format is functional, tissue-based. The essentials:
(§2)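 Primary rat cortical neurons were pretreated with 1.8 μM compound for 24 h, given 2 h OGD, then 24 h normoxic culture. Nrf2, HO-1 and NQO1 mRNA were measured by RT-qPCR. Cytoplasmic and nuclear protein (30 μg/lane) were blotted for Nrf2, with lamin A and β-actin as references, and quantified by densitometry as the nuclear:cytoplasmic ratio. Three independent experiments, mean ± SD.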
In general terms: In western blotting, separated proteins are transferred to a membrane and probed.

For series [4], the system named is Rattus norvegicus. As to the kind of experiment: Neuroprotective activity against middle cerebral artery occlusion-induced ischemia-reperfusion injury Sprague-Dawley rat model assessed as increase in AuroraB + cells in cerebral ischemic penumbra at 95 to 950 microg/kg, iv treated immediately reperfusion measured after 24 hrs in presence of PTIO by immunofluoresence assay. It is filed as functional, organism-based. The note with it: dose 95-950 µg/kg.

Series [5] relates to Cortical neurone. As to the kind of experiment: Effect on Nrf2 mRNA transcript level in OGD/R-induced rat primary cortical neuron pretreated at 1.8 uM for 24 hrs followed by subjected to OGD for 2 hrs measured after 24 hrs under normoxic condition by RT-qPCR analysis. The format is functional, tissue-based. The essentials: as §2
Series [6] has as its system Rattus norvegicus. As to the kind of experiment: Neuroprotective activity against middle cerebral artery occlusion-induced ischemia-reperfusion injury Sprague-Dawley rat model assessed as decrease in neurologic deficit scores at 950 microg/kg, iv pretreated for 2 hrs followed by reperfusion measured after 24 hrs in presence of PTIO. The format is functional, organism-based. The note with it: dose 950.0 µg/kg. The essentials:
as §1

The subject of series [7] is Rattus norvegicus. As to the kind of experiment: Neuroprotective activity against middle cerebral artery occlusion-induced ischemia-reperfusion injury Sprague-Dawley rat model assessed as decrease in cerebral infarct volume at 950 microg/kg, iv pretreated for 2 hrs followed by reperfusion measured after 24 hrs in presence of PTIO. The format is functional, organism-based. The note with it: dose 950.0 µg/kg. The procedure, abridged:
as §1

For series [8], the system named is Rattus norvegicus. As to the kind of experiment: Angiogenic activity in middle cerebral artery occlusion-induced ischemia-reperfusion injury Sprague-Dawley rat model assessed as tube formation in cerebral ischemic penumbra at 95 to 9500 microg/kg, iv treated immediately reperfusion measured after 7 days by immunofluoresence assay. The note with it: dose 95-9500 µg/kg, time 7.0 day. It is filed as functional, organism-based. The procedure, abridged: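 After MCAO/reperfusion, SD rats (N = 5/group) were dosed iv immediately after reperfusion and then daily for 7 days, with or without PTIO. Paraffin brain sections (3 μm) were immunostained for CD31, Ki67 and Aurora B with DAPI. Vascular density was CD31⁺/DAPI⁺; proliferating endothelium was CD31⁺Ki67⁺/CD31⁺.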

Series [9] can be described thus: GSH reactivity assessed as reaction rate measured at 32 equiv of GSH upto 24 hrs by HPLC analysis. It is filed as ADME.
Series [10] relates to Cortical neurone. As to the kind of experiment: Induction of NQO1 mRNA transcript level in OGD/R-induced rat primary cortical neuron pretreated at 1.8 uM for 24 hrs followed by subjected to OGD for 2 hrs measured after 24 hrs under normoxic condition by RT-qPCR analysis. It is filed as functional, tissue-based. The procedure, abridged:
as §2
For orientation: Quantitative PCR measures a nucleic acid by following its amplification.

The source made the active and inactive calls. No cut-off for these calls is given here.

For the molecule `O=C(/C(=C/c1ccccc1)C[N+](=O)[O-])c1ccccc1`, the result in series [1], in series [2], in series [3], in series [8] and in series [10] was Active. The result in series [4], in [5], in series [6] and in series [7] was inactive. Besides, the Activity in series [9] was determined as 0.056 h⁻¹.

(Values after ChEMBL document CHEMBL5029154, “Design, Synthesis, and Biological Evaluation of Organic Nitrite (NO2-) Donors as Potential Anticerebral Ischemia Agents” (J Med Chem, 2021).)
